{"source": "ChEMBL document CHEMBL4837214", "about": "“Design, synthesis, and biological evaluation of novel tetrahydroprotoberberine derivatives to reduce SREBPs expression for the treatment of hyperlipidemia” (Eur J Med Chem, 2021)", "key": {"Mus musculus [1]": {"system": "Mus musculus", "assay": "Hypolipidemic activity in high fat diet-induced C57BL/6J mouse assessed as reduction in lipid accumulation in liver at 170 to 340 mg/kg, po administered daily for 6 weeks by Oil Red O staining based assay", "assay_type": "functional, organism-based", "conditions": "dose 170-340 mg/kg", "summary_of_the_method": "(§1)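 Male C57BL/6J mice, six weeks old, fed a 45%-fat diet (HFD) for 15 weeks; chow-fed mice served as controls. Obese mice were randomized to vehicle (0.1% w/v CMC-Na) or 170 or 340 mg/kg, gavaged daily for 6 weeks while diet continued. Body weight, food intake, organ weights, serum lipids, tissue histology (H&E, Oil red O), liver SREBP blots and liver qPCR followed.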"}, "Mus musculus [2]": {"system": "Mus musculus", "assay": "[…] activity in high fat diet-induced C57BL/6J mouse assessed as reduction in Fasn mRNA level in liver at 170 to 340 mg/kg, po administered daily for 6 weeks by qRT-PCR analysis", "assay_type": "functional, organism-based", "conditions": "dose 170-340 mg/kg", "summary_of_the_method": "as §1"}, "Mus musculus [3]": {"system": "Mus musculus", "assay": "Hypolipidemic activity in high fat diet-induced C57BL/6J mouse assessed as reduction in serum TG level at 170 to 340 mg/kg, po administered daily for 6 weeks", "assay_type": "functional, organism-based", "conditions": "dose 170-340 mg/kg", "summary_of_the_method": "as §1"}, "[4]": {"assay": "MRT (0 to infinity) in Sprague-Dawley rat at 10 mg/kg, po measured upto 24 hrs by LC-MS/MS analysis", "assay_type": "ADME, organism-based", "conditions": "in vivo", "summary_of_the_method": "(§2)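 Six SD rats split into two groups of three, dosed 1 mg/kg IV or 10 mg/kg orally. IV blood drawn at 2, 5, 15, 30 min and 1, 2, 4, 6, 8, 12 h. Oral blood drawn at 5, 15, 30 min and 1, 2, 4, 6, 8, 12, 24 h. Serum drug measured by LC/MS/MS. Parameters are the average of three runs.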"}, "[5]": {"assay": "Toxicity in high fat diet-induced C57BL/6J mouse assessed as change in lung morphology at 170 to 340 mg/kg, po administered for 6 weeks by H and E staining-based assay", "assay_type": "organism-based", "conditions": "in vivo, 1008 h, dose 170-340 mg/kg", "summary_of_the_method": "as §1"}, "[6]": {"assay": "Clearance in Sprague-Dawley rat at 10 mg/kg, po measured upto 24 hrs by LC-MS/MS analysis", "assay_type": "ADME, organism-based", "conditions": "in vivo", "summary_of_the_method": "as §2"}, "[7]": {"molecular_target": "T1, Sterol regulatory element-binding protein 1 (Homo sapiens) (UniProt P36956)", "T1 sequence (whole entry)": "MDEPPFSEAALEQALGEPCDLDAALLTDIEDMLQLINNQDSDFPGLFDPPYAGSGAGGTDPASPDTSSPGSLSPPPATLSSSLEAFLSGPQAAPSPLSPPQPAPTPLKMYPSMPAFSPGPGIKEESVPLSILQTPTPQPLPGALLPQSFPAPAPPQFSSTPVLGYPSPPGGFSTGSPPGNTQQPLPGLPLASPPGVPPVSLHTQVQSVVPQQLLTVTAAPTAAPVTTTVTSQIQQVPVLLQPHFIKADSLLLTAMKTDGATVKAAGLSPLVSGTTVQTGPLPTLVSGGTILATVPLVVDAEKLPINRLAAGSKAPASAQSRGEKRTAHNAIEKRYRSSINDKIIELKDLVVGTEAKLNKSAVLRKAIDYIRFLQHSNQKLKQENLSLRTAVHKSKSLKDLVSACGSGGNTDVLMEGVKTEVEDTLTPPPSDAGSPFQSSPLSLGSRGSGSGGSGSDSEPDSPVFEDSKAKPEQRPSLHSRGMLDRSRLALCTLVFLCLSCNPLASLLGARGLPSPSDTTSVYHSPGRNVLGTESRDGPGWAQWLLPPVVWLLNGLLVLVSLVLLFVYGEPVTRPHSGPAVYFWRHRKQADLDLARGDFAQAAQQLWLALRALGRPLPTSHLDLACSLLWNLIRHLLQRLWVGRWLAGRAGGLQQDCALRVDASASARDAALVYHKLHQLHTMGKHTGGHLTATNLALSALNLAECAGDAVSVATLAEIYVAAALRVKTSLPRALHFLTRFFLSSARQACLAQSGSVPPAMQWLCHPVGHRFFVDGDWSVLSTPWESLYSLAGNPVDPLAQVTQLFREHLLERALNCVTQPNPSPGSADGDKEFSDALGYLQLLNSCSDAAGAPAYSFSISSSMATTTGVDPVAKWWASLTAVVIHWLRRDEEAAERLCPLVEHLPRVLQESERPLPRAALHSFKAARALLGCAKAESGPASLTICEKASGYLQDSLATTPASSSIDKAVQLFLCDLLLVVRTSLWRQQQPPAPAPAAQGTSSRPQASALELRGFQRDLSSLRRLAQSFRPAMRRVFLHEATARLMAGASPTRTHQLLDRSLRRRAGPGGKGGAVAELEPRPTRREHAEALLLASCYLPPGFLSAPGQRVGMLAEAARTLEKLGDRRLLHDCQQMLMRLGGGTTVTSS", "assay": "Induction of SREBP degradation in human HepG2 cells at 10 uM preincubated with cycloheximide for 1 hr followed by compound additon by Western blot analysis", "assay_type": "cell-based", "summary_of_the_method": "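HepG2 cells pretreated 1 h with cycloheximide at […]. Medium then switched to cycloheximide plus vehicle or compound at […] for varying times. SREBP decay rate followed by Western blot of lysates.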"}, "[8]": {"assay": "Oral bioavailability in Sprague-Dawley rat at 10 mg/kg measured upto 24 hrs by LC-MS/MS analysis", "assay_type": "ADME, organism-based", "conditions": "in vivo", "summary_of_the_method": "as §2"}, "[9]": {"assay": "Half life in Sprague-Dawley rat at 10 mg/kg, po measured upto 24 hrs by LC-MS/MS analysis", "assay_type": "ADME, organism-based", "conditions": "in vivo", "summary_of_the_method": "as §2"}, "[10]": {"assay": "Clearance in Sprague-Dawley rat at 1 mg/kg, iv measured upto 12 hrs by LC-MS/MS analysis", "assay_type": "ADME, organism-based", "conditions": "in vivo", "summary_of_the_method": "as §2"}, "HepG2": {"system": "HepG2", "assay": "Down regulation of ACC gene expression in human HepG2 cells by qRT-PCR analysis", "assay_type": "functional, cell-based"}, "Mus musculus [11]": {"system": "Mus musculus", "assay": "[…] activity in high fat diet-induced C57BL/6J mouse assessed as reduction in LDLR mRNA level in liver at 170 to 340 mg/kg, po administered daily for 6 weeks by qRT-PCR analysis", "assay_type": "functional, organism-based", "conditions": "dose 170-340 mg/kg", "summary_of_the_method": "as §1"}, "[12]": {"assay": "Toxicity in high fat diet-induced C57BL/6J mouse assessed as reduction in food intake at 170 to 340 mg/kg, po measured every week for 6 weeks", "assay_type": "organism-based", "conditions": "in vivo, 1008 h, dose 170-340 mg/kg", "summary_of_the_method": "as §1"}, "Mus musculus [13]": {"system": "Mus musculus", "assay": "Hypolipidemic activity in high fat diet-fed C57BL/6J mouse assessed as increase in brown fat/body weight ratio at 340 mg/kg/day, po administered for 6 weeks", "assay_type": "functional, organism-based", "summary_of_the_method": "as §1"}}, "note": "Active and inactive are the calls of the source. No cut-off for these calls is given here."}
{"compound": "COc1ccc2c(c1OCC1CCCCC1)CN1CCc3cc4c(cc3C1C2)OCO4", "note": "(centres undefined)", "values": [{"measurement": "Activity", "setting": "Mus musculus [1]", "result": "Active"}, {"measurement": "Activity", "setting": "Mus musculus [2]", "result": "Active"}, {"measurement": "Activity", "setting": "Mus musculus [3]", "result": "Active"}, {"measurement": "MRT inf", "setting": "[4]", "result": 8.03, "unit": "h"}, {"measurement": "Activity", "setting": "[5]", "result": "Non-Toxic"}, {"measurement": "CL", "setting": "[6]", "result": 8.52, "unit": "mL/min/kg"}, {"measurement": "Activity", "setting": "[7]", "result": "Active"}, {"measurement": "bioavailability", "setting": "[8]", "result": 65.1, "unit": "%"}, {"measurement": "half-life", "setting": "[9]", "result": 5.36, "unit": "h"}, {"measurement": "clearance", "setting": "[10]", "result": 25.8, "unit": "mL/min/kg"}, {"measurement": "Activity", "setting": "HepG2", "result": "Active"}, {"measurement": "Activity", "setting": "Mus musculus [11]", "result": "Active"}, {"measurement": "Activity", "setting": "[12]", "result": "Non-Toxic"}, {"measurement": "Activity", "setting": "Mus musculus [13]", "result": "Active"}]}
